Most compounds without a hit are left out; they make up all but 4.1% or so of the library.
Apaf-1 inh: inhibitors of human Apaf-1 apoptosome; reconstituted apoptosome caspase-3 activity, DEVD-Rh110 fluorescence; inhibition, % at 20 µM; hit rate 0.71% among 330,000; active = inhibition of at least 40% at 20 µM
Target sequence (O14727 whole entry, looked up): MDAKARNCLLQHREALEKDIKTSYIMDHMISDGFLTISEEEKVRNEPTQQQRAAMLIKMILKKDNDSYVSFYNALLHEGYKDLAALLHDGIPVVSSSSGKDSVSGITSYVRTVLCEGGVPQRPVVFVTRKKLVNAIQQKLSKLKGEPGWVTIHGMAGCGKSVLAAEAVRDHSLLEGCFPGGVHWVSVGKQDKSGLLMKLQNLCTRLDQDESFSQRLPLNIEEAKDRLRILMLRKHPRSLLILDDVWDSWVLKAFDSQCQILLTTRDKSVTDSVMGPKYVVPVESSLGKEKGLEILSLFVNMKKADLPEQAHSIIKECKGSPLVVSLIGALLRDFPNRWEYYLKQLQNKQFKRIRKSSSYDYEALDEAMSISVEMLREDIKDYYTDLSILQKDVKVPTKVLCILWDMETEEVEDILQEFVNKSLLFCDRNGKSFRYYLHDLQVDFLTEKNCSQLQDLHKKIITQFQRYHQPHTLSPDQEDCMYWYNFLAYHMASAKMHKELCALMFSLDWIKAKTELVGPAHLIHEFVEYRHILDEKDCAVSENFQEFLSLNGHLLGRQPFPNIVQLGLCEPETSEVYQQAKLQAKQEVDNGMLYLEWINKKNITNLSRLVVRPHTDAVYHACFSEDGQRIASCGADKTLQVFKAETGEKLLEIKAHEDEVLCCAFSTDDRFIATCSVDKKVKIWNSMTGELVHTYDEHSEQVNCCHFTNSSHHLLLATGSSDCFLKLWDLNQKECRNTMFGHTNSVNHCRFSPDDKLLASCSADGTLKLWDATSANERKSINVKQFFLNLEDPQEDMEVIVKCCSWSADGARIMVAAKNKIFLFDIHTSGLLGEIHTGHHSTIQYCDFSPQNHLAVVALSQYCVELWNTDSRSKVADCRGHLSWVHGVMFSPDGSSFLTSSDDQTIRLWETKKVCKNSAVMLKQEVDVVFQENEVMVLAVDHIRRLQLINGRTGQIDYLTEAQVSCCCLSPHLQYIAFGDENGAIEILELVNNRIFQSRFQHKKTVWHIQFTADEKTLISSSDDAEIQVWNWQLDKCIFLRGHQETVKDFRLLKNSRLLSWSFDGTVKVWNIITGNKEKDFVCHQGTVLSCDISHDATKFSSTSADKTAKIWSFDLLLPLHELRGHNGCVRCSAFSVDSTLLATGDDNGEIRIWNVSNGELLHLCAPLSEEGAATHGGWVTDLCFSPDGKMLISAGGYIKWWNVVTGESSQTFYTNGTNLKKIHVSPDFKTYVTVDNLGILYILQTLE
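Material: reconstituted apoptosome with Apaf-1, cytochrome c, caspase-9, procaspase-3, dATP. Technique: Rh110 fluorescence intensity. Buffer or medium: pH 7.5 Hepes buffer with CHAPS, BSA, DTT. Times: 30 min plus 50 min, RT.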
XBP1 UPR activ: adaptive UPR (XBP1) activation. CHO-XBP1 luciferase reporter, IRE1-XBP1 UPR activation, luminescence; percent of tunicamycin response, DMSO as zero. AID 463104. activation, % at 20 µM. hit rate 0.33% among 330,000;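 active = versus positive control, 20 µM dose yields 30% or more activation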
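Assay system: IRE1-XBP1 luciferase reporter CHO line. Input: 1000 cells/well. Buffer or medium: F12 with 10% serum. Doses: 20 µM, 1% DMSO. Times: overnight seeding at 37 °C, 6 h compound treatment at 37 °C. Technique: Steady-Glo luciferase glow luminescence, 10 min after reagent addition.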
UBC13 polyUb: human UBC13 polyubiquitination inhibition. hit rate 0.47% among 330,000. UBC13 polyubiquitin chain formation, TR-FRET. inhibition, % at 20 µM. P61088; in the data active = inhibition above about 45%, passing the limit was not always enough
Mdm2 MdmX PPI: human Mdm2/MdmX binding inhibition. O15151+Q00987. SaOS-2 split-luciferase Mdm2/MdmX complementation, luminescence. inhibition, % at 8 µM. hit rate 3% among 330,000;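 active = inhibition of at least 50% at 8 µM in the primary screen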
UPR CHOP act: activators of apoptotic arm of unfolded protein response (CHOP). activation, % at 10 µM. hit rate 0.34% among 330,000. CHO-CHOP luciferase reporter, UPR activation, luminescence; percent of tunicamycin response over DMSO baseline;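 active = at 10 µM dose, activation of 40% or more, normalized to positive control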
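measured by = luciferase luminescence | assay system = CHO-CHOP cells, stable luciferase reporter of PERK-eIF2a-CHOP signalling | amount = 500 reporter cells seeded per well | timing = 6 h compound exposure at 37 °C after overnight seeding | controls = positive tunicamycin 10 µg/mL, negative DMSO alone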
Mdm2 MdmX conf: confirmation of human Mdm2/MdmX interaction inhibitors | Mdm2-MdmX binding, luminescent assay | inhibition, % at 8 µM | hit rate 55% among 10,000 | shares compounds with Mdm2 MdmX PPI; in the data active = inhibition above about 40%
Full FLuc ctr: full-length luciferase inhibition in Mdm2/MdmX counter-screen. shares compounds with Mdm2 MdmX PPI. SaOS-2 full-length luciferase counterscreen, luminescence. inhibition, % at 8 µM. hit rate 77% among 6,200;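 active = mean inhibition at 8 µM reaching about 37%, which flags the compound as non-specific, limit read from the data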;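 note: p53-null SaOS-2 cells with luciferase driven by a doxycycline-inducible promoter; compound on cells about two nights before reading with doxycycline added after day one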
Each line names hits and unclear results; the compound was inactive in the other large screens (follow-up assays come after a bar, where shown).

Cc1ccc2nc(CSc3nnc4ccccn34)cc(=O)n2c1	none
Cc1cccc(NC(=O)c2cc(-c3ccc(C)c(C)c3O)n[nH]2)c1	Mdm2 MdmX PPI 53 | Mdm2 MdmX conf inactive
O=C1c2ccccc2S(=O)(=O)c2cc(C(=O)N3CCN(C(=O)c4ccccc4)CC3)ccc21	none
CC(C)(C)OC(=O)C[C@H]1C/C=C\C[C@@H](CC(=O)N(CCO)Cc2ccccc2)C(=O)N[C@H](Cc2c[nH]c3ccccc23)COC1=O	none
COc1ccc(Cn2c(C)c(C)c(C#N)c2NC(=O)Nc2cccc(C)c2)cc1	Mdm2 MdmX PPI 54.1 | Mdm2 MdmX conf inactive
O=C(NCCCNc1ccc([N+](=O)[O-])cc1)C(F)(F)F	none
CC1(C)Cc2c(sc(NC(=O)c3ccc(S(=O)(=O)N4CCCCCC4)cc3)c2C(N)=O)C(C)(C)N1	Mdm2 MdmX PPI 84.7 | Mdm2 MdmX conf inactive
Cc1ccc(O)c(C(=O)c2cc(C#N)c(=O)n(-c3nccs3)c2)c1	Mdm2 MdmX PPI 54.5 | Mdm2 MdmX conf inactive
O=C(Nc1nc2ccc(C(=O)N3CCCCC3)cc2s1)C1CCCCC1	Mdm2 MdmX PPI 51.0 | Mdm2 MdmX conf 57.4 | Full FLuc ctr 79.2
C#CCN1C=C(C(=O)OCC)C(C)N(Cc2ccccc2I)S1(=O)=O (stereo unspecified)	Mdm2 MdmX PPI 55 (no result: UBC13 polyUb) | Mdm2 MdmX conf 49 | Full FLuc ctr 51
CCC(C)NS(=O)(=O)c1ccc(NC(=O)C(Sc2ccccc2)c2ccccc2)cc1 (stereo unspecified)	Mdm2 MdmX PPI 56.5 | Mdm2 MdmX conf 43.5 | Full FLuc ctr 70.3
Cc1cccc(OCCN2C(=O)C(=O)c3cc(C)ccc32)c1	Mdm2 MdmX PPI 69 | Mdm2 MdmX conf 62 | Full FLuc ctr 90
O=Nc1c(O)n(Cc2ccc(Cl)cc2Cl)c2ccccc12	none
Oc1cc(NCc2ccc(F)cc2)cc2cccnc12	Mdm2 MdmX PPI 56 | Mdm2 MdmX conf inactive
C#CC(=O)N(c1ccc(OC)cc1OC)C(C(=O)NC1CCCC1)c1cccs1 (stereo unspecified)	Mdm2 MdmX PPI 88.8 | Mdm2 MdmX conf 100.2 | Full FLuc ctr 51.2
Cc1ccc(O)c(C(=O)c2cc(C#N)c(=O)n(-c3c(C)n(C)n(-c4ccccc4)c3=O)c2)c1	none
O=C(N/N=C\c1c(O)ccc2ccccc12)c1ccc(S(=O)(=O)N2CCCCC2)cc1	Mdm2 MdmX PPI 83 | Mdm2 MdmX conf 86 | Full FLuc ctr 55
CN1CCC(=O)N([C@H](COc2ccccc2)Cc2ccccc2)CC1	none
Cc1ccc(NC(=O)COC(=O)CNC(=O)c2ccc(Br)cc2)c(C)c1	none
O=C(Nc1ccccc1)Nc1nnc(Cc2ccc([N+](=O)[O-])cc2)s1	Mdm2 MdmX PPI 66 | Mdm2 MdmX conf inactive
CCOc1ccc(C(=O)Nc2ccc3nc(N4CCN(CC)CC4)cc(C)c3c2)cc1	Mdm2 MdmX PPI 55 | Mdm2 MdmX conf inactive | Full FLuc ctr 60
Cc1onc(-c2ccccc2)c1C(=O)OCCOc1cccc(Cl)c1	Mdm2 MdmX PPI 51.8 | Mdm2 MdmX conf 62.4 | Full FLuc ctr 63.9
CCC(=O)OCC(=O)N=c1sccn1Cc1ccc(C)cc1	none
CCN(Cc1ccccc1)C(c1ccccn1)c1nnnn1C(C)(C)CC (stereo unspecified)	none
CCCCNc1ccc(C(CC(N)=O)NC(=O)Cc2ccc(Br)cc2)cc1[N+](=O)[O-] (stereo unspecified)	Mdm2 MdmX PPI 86.6 | Mdm2 MdmX conf 60.2 | Full FLuc ctr 53.1
CCOC(=O)c1ccc(NC(=O)c2nc[nH]c2C(=O)N[C@@H](Cc2ccccc2)C(=O)OC(C)(C)C)cc1	Mdm2 MdmX PPI 62.1 | Mdm2 MdmX conf inactive
COc1ccc(CNC(=O)C2=CCN(S(=O)(=O)c3ccc(C)cc3)CC2)cc1	none
CN(C)C(=O)CCc1ccc2c3c([nH]c2c1)[C@]1(C)[C@@H](C(=O)N2CCCCC2)C[C@H](CC(=O)NCc2cccc(C(F)(F)F)c2)C(=O)N1CC3	none (no result: UBC13 polyUb)
CCN1CCN(c2cc(C)c3cc(NC(=S)N4CCN(c5ccccc5)CC4)ccc3n2)CC1	Mdm2 MdmX PPI 100 | Mdm2 MdmX conf 44 | Full FLuc ctr 52
O=C(Nc1nc(-c2ccccn2)cs1)c1ccc(S(=O)(=O)N2CCCCC2)cc1	Mdm2 MdmX PPI 88.1 | Mdm2 MdmX conf 89.5 | Full FLuc ctr inactive
N#C/C(=C/c1ccc(F)cc1)c1nnc(NC(=O)c2ccccc2)s1	Mdm2 MdmX PPI 74 | Mdm2 MdmX conf inactive
Clc1ccc(-c2cc(-c3ccccc3)on2)cc1	none
N#Cc1ncc(-c2ccc3c(c2)OCCOCCOCCOCCO3)nc1C#N	none
O=C(CCC(=O)Nc1ccc(Br)cc1)N/N=C/c1ccccc1O	Mdm2 MdmX PPI 67.3 | Mdm2 MdmX conf 67.5 | Full FLuc ctr 48.3
Cc1cccn2c(=O)c3cc(C(=O)NC4CCCCC4)c(=N)n(Cc4ccccc4)c3nc12	Apaf-1 inh 57, Mdm2 MdmX PPI 93 | Mdm2 MdmX conf inactive
CC(C)CC1NC(=O)N(CC(=O)Nc2cc(F)ccc2F)C1=O (stereo unspecified)	none
COc1ccc2[nH]c(C(=O)O)c(NC(=O)c3cc(OC)c(OC)c(OC)c3)c2c1	none
OC1(c2ccc(Br)cc2)CN(c2ccccc2)C2=[N+]1CCS2 (stereo unspecified)	none
O=C(NC1C(=O)NNC1c1ccccc1)c1ccccc1 (stereo unspecified)	none
Fc1ccc(/C=N/NC(=S)Nc2ccc(Cl)cc2Cl)cc1	Mdm2 MdmX PPI 85.0 | Mdm2 MdmX conf 66.0 | Full FLuc ctr 57.9
CN1CCN(C(=O)CCCN2C(=O)/C(=C/c3ccc(Cl)cc3)SC2=S)CC1	Mdm2 MdmX PPI 52 | Mdm2 MdmX conf inactive
Cc1ccc(C2(c3ccc(C)cc3)CC2C(=O)Nc2ccc([N+](=O)[O-])cc2O)cc1 (stereo unspecified)	Mdm2 MdmX PPI 95.8 | Mdm2 MdmX conf 93.1 | Full FLuc ctr 49.0
CC(C)N(C(=O)[C@H]1CC(CC(=O)NCc2cccc(C(F)(F)F)c2)C(=O)N2CCc3c([nH]c4ccccc34)[C@]12C)C(C)C (stereo partly specified)	Mdm2 MdmX PPI 64 | Mdm2 MdmX conf inactive

Compound activity: PubChem BioAssay, Sanford-Burnham Center for Chemical Genomics
